The results in this text go back to ChEMBL document CHEMBL3392957, “The discovery of 1,2,3,9b-tetrahydro-5H-imidazo[2,1-a]isoindol-5-ones as a new class of respiratory syncytial virus (RSV) fusion inhibitors. Part 1” (Bioorg Med Chem Lett, 2015).

The subject of data set [1] is Respiratory syncytial virus. The data set is described as follows: Antiviral activity against Respiratory syncytial virus B1 infected in human Hep2 cells assessed as inhibition of virus-induced cytopathicity after 5 days by MTT assay. The class given is functional, organism-based. The conditions noted are these: B1, HEp-2, 120 h. Put shortly: (§1)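 HEp2 cells (1.0 × 10⁴/well) infected at low moi (e.g. RSV A2 at moi 0.01) and added to serially diluted compound; 5 days at 37 °C, 5% CO₂. CPE read by MTT (1 mg/ml, 2 h, 37 °C), isopropanol, absorbance 540 nm; EC₅₀ by non-linear regression. SD given where n > 2.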

The subject of data set [2] is Respiratory syncytial virus. The data set is described as follows: Antiviral activity against wild-type Respiratory syncytial virus A Long infected in human Hep2 cells assessed as inhibition of virus-induced cytopathicity after 5 days by MTT assay. The data set is classed as functional, organism-based. The conditions noted are these: HEp-2, 120 h. Put shortly:
as §1

For data set [3], the system named is Respiratory syncytial virus. Nature of the data set: Antiviral activity against Respiratory syncytial virus A2 infected in human Hep2 cells assessed as inhibition of virus-induced cytopathicity after 5 days by MTT assay. The class given is functional, organism-based. The conditions noted are these: A2, HEp-2, 120 h. Put shortly: as §1
Data set [4] can be described thus: Cytotoxicity against human Hep2 cells after 5 days by MTT assay. The class given is cell-based, HEp-2. Put shortly: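 Uninfected HEp2 cells (1.0 × 10⁴/well) with serially diluted compound, 5 days at 37 °C in 5% CO₂; viability by MTT (1 mg/ml, 2 h), isopropanol, absorbance 540 nm; CC₅₀ by non-linear regression.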
In data set [5] the test system is Respiratory syncytial virus. The data set is described as follows: Antiviral activity against Respiratory syncytial virus A2 infected in human Hep2 cells assessed as inhibition of virus-induced cytopathicity after 5 days by MTT assay relative to alpha-1-acid glycoprotein. The data set is classed as functional, HEp-2. A digest of the protocol:
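RSV A2 CPE assay in HEp2 cells (moi 0.01, 5 days, 37 °C, MTT read-out at 540 nm) run with alpha-1-acid glycoprotein at 1.5 mg/mL; result expressed as fold shift in EC₅₀ versus the assay without AAG.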

Data set [6] in a line: Kinetic solubility of the compound at pH 2 by nephelometry. The class given is physicochemical. The conditions noted are these: buffer, read-out: Kinetic_solubility. A digest of the protocol: (§2)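 Kinetic solubility by nephelometry, at pH 2 and pH 6.5; reported as a range in μg/mL.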
Data set [7] is described as follows: Kinetic solubility of the compound at pH 6.5 by nephelometry. The class given is physicochemical. The conditions noted are these: buffer, read-out: Kinetic_solubility. Put shortly: as §2
Data set [8] is described as follows: Lipophilicity, log D of the compound in octanol saturated mobile phase at pH 7.4 by chromatographic method. The data set is classed as physicochemical. A digest of the protocol: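 Effective logD determined chromatographically on a SUPELCOSIL LC-ABZ column with octanol-saturated mobile phase, pH 7.4.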
Data set [9] has as its system Respiratory syncytial virus. Nature of the data set: Selectivity ratio of EC50 for Respiratory syncytial virus A Long harboring F protein D489 mutant infected in human Hep2 cells to EC50 for wild-type Respiratory syncytial virus A Long infected in human Hep2 cells. The data set is classed as functional, HEp-2. Put shortly: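 CPE assay: HEp2 cells (1.0 × 10⁴/well) infected at low moi with RSV A Long, either F-protein D489Y mutant or wild type, and added to serially diluted compound. Incubated 5 days at 37 °C, 5% CO₂. MTT (1 mg/ml) added for 2 h, then isopropanol, and absorbance read at 540 nm. EC50 by non-linear regression. Ratio is mutant EC50 over wild-type EC50.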

The nature of data set [10]: Plasma protein binding in rat. The class given is ADME, cell-free. The conditions noted are these: read-out: PPB (converted).
Data set [11] is described as follows: Elimination half life in Sprague-Dawley rat at 1.4 mg/kg, iv. The data set is classed as ADME, organism-based. Also on record: dose 1.4 mg/kg, route intravenous. The conditions noted are these: in vivo, read-out: beta t1/2 (converted).
The nature of data set [12]: Total clearance in Sprague-Dawley rat at 1.4 mg/kg, iv. The data set is classed as ADME, organism-based. The conditions noted are these: in vivo. On the set-up: dose 1.4 mg/kg, route intravenous.
Data set [13] in a line: Apparent volume of distribution in Sprague-Dawley rat at 1.4 mg/kg, iv. The class given is ADME, organism-based. The conditions noted are these: in vivo, read-out: Vz. Also on record: dose 1.4 mg/kg, route intravenous.
Data set [14] can be described thus: Cmax in Sprague-Dawley rat at 22 mg/kg, po as suspension with hydroxypropylmethylcellulose. The conditions noted are these: in vivo. Also on record: dose 22 mg/kg, route oral. The class given is ADME, organism-based.
Data set [15] can be described thus: Elimination half life in Sprague-Dawley rat at 22 mg/kg, po as suspension with hydroxypropylmethylcellulose. The class given is ADME, organism-based. On the set-up: dose 22 mg/kg, route oral. The conditions noted are these: in vivo, read-out: beta t1/2 (converted).
Data set [16] can be described thus: Oral bioavailability in Sprague-Dawley rat at 22 mg/kg as suspension with hydroxypropylmethylcellulose. The class given is ADME, organism-based. The conditions noted are these: in vivo.
The test system of data set [17] is Respiratory syncytial virus. The data set is described as follows: Selectivity ratio of EC50 for Respiratory syncytial virus A Long harboring F protein D489Y mutant infected in human Hep2 cells to EC50 for wild-type Respiratory syncytial virus A Long infected in human Hep2 cells.

In brackets after ≈: the same amount, converted by molar mass. Some results are limits rather than exact numbers.

With `O=C(c1ccc(F)cc1)N1CCN2C(=O)c3ccccc3C12c1ccc(Cl)cc1` (racemic), the results for the EC50 in data set [1], in data set [2] and in data set [3] were 750 nM, 260 nM and 280 nM, respectively. In [4], the CC50 at 120 h is above 20000 nM. The “fold change (FC)” value in data set [5] was determined as 39. In addition, the solubility kinetic in [6] and in data set [7] was 6.3 µg/mL (≈ 15.5 µM) throughout. The compound further displayed a chromatographic logD in [8] of 4. Moreover, the “Ratio EC50” value in data set [9] and in [17] was above 76 throughout. In data set [10], the fraction unbound was 0.02. In addition, the half-life is 16 h in data set [11] and 17 h in data set [15]. The compound also had a clearance in [12] of 2.1 mL/min/kg. Also, the Vd in [13] came out at 2.7 L/kg. In addition, the Cmax in data set [14] turned out to be 2000 nM. In data set [16], this compound registered a bioavailability of 15%.
